ChEMBL document CHEMBL1158505, “Phenolics from Glycyrrhiza glabra roots and their PPAR-gamma ligand-binding activity” (Bioorg Med Chem, 2010)
Active and inactive are the calls of the source. No cut-off for these calls is given here.

Target: T1, Peroxisome proliferator-activated receptor gamma (Homo sapiens) (UniProt P37231)
T1 sequence (whole entry): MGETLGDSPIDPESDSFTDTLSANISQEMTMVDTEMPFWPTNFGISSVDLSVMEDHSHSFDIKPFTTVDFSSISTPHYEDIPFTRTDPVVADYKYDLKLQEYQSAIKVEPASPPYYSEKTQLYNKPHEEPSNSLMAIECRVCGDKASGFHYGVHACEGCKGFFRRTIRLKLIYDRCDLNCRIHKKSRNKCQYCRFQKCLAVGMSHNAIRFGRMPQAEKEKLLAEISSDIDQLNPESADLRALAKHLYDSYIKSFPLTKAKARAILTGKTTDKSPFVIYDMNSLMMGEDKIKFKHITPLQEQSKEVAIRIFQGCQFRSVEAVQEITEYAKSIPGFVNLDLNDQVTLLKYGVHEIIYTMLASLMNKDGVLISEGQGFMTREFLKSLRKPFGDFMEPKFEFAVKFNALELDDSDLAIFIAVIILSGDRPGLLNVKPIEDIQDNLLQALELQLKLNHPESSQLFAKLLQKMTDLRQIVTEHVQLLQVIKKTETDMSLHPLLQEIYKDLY
Experiment: Binding affinity to human recombinant […] expressed in african green monkey CV1 cells coexpressing GAL4-luc reporter by microplate scintillation counter
Format: cell-based
Settings: CV-1
Procedure, shortened: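 GAL4-PPAR-γ chimera reporter assay in CV-1 monkey kidney cells seeded at 6 × 10³ cells/well in DMEM with 10% FBS and ascorbic acid, 37 °C, 5% CO2, 24 h. Cells transfected with pM-hPPAR-γ and p4×UASg-tk-luc, then 24 h later given DMEM with 10% charcoal-treated FBS plus sample (2 or 10 μg/mL; final DMSO 0.1%) for 24 h. Luciferase luminescence expressed relative to DMSO control; n = 4.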

Activity, active:
CC1(C)C=Cc2c(ccc3cc(-c4ccc(O)cc4O)c(=O)oc23)O1
CC1(C)C=Cc2c(ccc(-c3coc4cc(O)ccc4c3=O)c2O)O1
CC(C)=CCc1c(O)cc(O)c2c(=O)c(-c3ccc(O)c(O)c3)coc12
CC(C)=CCc1cc2c(=O)cc(-c3ccc(O)cc3)oc2cc1O
CC(C)=CCc1c(O)ccc([C@@H]2COc3c(ccc(O)c3CC=C(C)C)C2)c1O
CC(C)=CCc1cc([C@@H]2CC(=O)c3ccc(O)c(CC=C(C)C)c3O2)ccc1O
COc1ccc([C@@H]2COc3cc(O)ccc3C2)c(O)c1O
COc1cc(O)ccc1/C=C/C(=O)c1ccc(O)cc1
CC1(C)C=Cc2c(ccc3c2OC[C@@H](c2cc(C=O)c(O)cc2O)C3)O1
CC1(C)C=Cc2c(ccc3c2OC[C@H]2c4ccc(O)cc4O[C@@H]32)O1
CC(C)=CCc1cc([C@@H]2CC(=O)c3ccc4c(c3O2)C=CC(C)(C)O4)ccc1O
CC(C)=CCc1cc([C@H]2Oc3cc(O)ccc3C(=O)[C@@H]2O)ccc1O
